Bioassay records deposited in PubChem BioAssay by Broad Institute.
Hits are enriched below; roughly 2.2% of the tested compounds scored in any of these assays.
CAL PDZ FP-1: blocks peptide binding to human CAL PDZ domain; Q9HD26; purified CAL PDZ, TMR-peptide fluorescence polarization, 1 h; inhibition, % at 20 µM; 330,000 tested, 0.02% active;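 active means highest replicate inhibition of at least 40%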;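 further: plate controls were DMSO neutral control wells for no effect and unlabeled competitor peptide control wells for full effect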
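material = purified tagged CAL PDZ domain construct (CerCALP) | buffer or medium = sodium phosphate/NaCl buffer pH 7.4 with TCEP, IgG, Thesit | reagent = TMR-labelled reporter peptide T*-PRC34 bound in PDZ groove | incubation = 1 h room-temperature incubation prior to read | measured by = fluorescence polarization (mP) | evaluation = percent inhibition from loss of millipolarization | control set = unlabelled peptide and DMSO controls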
Rtt109 Vps75: blocks Candida albicans Rtt109/Vps75 acetyltransferase activity. inhibition, % at 34.9 µM. AID 540336. purified Rtt109/Vps75, ThioGlo CoA-SH fluorescence, 4 h. 330,000 tested, 0.16% active. Q5AAJ8;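 active means inhibition of at least 50% in every replicate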
dFosB activator: activators of mouse delta FosB homodimer. P13346. activation, % at 25 µM. purified delta FosB, TAMRA-CDK5 oligo fluorescence polarization; percent of positive-control signal above neutral wells. 340,000 tested, 0.99% active;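 active means mean activation above about 17%, with every replicate also reaching it, limit read from the data, passing the limit was not always enough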
Target sequence (P13346 whole entry, looked up): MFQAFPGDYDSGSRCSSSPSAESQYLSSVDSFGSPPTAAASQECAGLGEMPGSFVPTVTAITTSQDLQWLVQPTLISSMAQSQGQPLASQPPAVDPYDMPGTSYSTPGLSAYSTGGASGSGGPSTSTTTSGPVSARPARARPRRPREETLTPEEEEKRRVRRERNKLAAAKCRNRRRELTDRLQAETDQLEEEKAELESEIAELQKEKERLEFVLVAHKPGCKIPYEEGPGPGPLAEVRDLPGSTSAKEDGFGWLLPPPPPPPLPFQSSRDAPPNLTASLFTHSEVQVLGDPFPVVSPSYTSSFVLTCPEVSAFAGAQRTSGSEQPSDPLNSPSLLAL
DYRK1A inh: Dyrk1A (rat) kinase inhibition; ADP-Glo luminescence, NFATc1 peptide; 310,000 tested, 0.43% active; AID 504441; inhibition, % at 12.5 µM; in the data active means inhibition above about 50%;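 further: plate controls were vehicle with enzyme for no effect and no enzyme for full effect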
CAL PDZ FP-2: blocks peptide binding to the human CAL PDZ domain; purified CAL PDZ, TMR-peptide fluorescence polarization, 1 h; inhibition, % at 24.9 µM; 300,000 tested, 0.92% active;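 active means mean inhibition of at least 30% with at least half of replicates also reaching 30%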;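 further: 0% = DMSO neutral control and 100% = excess unlabeled competitor peptide PRC23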
CDK5 inh: inhibitors of human CDK5/p35 kinase | Q00535+Q15078 | Recombinant CDK5/p35, ADP-Glo luminescence, 60 min | 330,000 tested, 0.01% active | AID 488839 | inhibition, % at 10 µM;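 active means highest replicate inhibition of at least 50% and at least 75% of replicates reaching 50%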;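 further: plate controls were DMSO neutral control for no effect and GW8510 at 10 µM for full effect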
Active calls of the source: *; . = not tested or not shown; + = active, no number.

SMILES	CAL PDZ FP-1	Rtt109 Vps75	dFosB activator	DYRK1A inh	CAL PDZ FP-2	CDK5 inh
O=C(Nc1ccccc1N1CCCC1)c1cccc(-c2cc3ccccc3oc2=O)c1	0.1	2.7	-6.6	0.8	-4.0	-1.6
CC(=O)c1ccc(NC(=O)Cn2cnc(S(=O)(=O)N3CCCC3)c2)cc1	-0.7	-2.5	-8.4	0.0	44.4*	1.8
CC1CCN(C(=O)COC(=O)c2ccc(N3CCCC3=O)cc2)CC1	-0.5	10.3	-2.1	-4.4	46.3*	-1.8
COc1ccc(-c2cc(C(=O)Nc3ccccc3O)c3ccccc3n2)cc1OC	-0.2	2.2	-11.9	0.6	2.0	0.6
CCNC(=O)C1CC(=O)N(CC)C(=Nc2cc(Cl)c(O)c(Cl)c2)S1 (stereo not given)	-2.1	7.8	-0.9	-5.8	-5.8	-1.2
CC(OC(=O)c1cc(S(=O)(=O)N2CCOCC2)ccc1Br)C(=O)N1CCOCC1 (stereo not given)	-1.1	10.4	1.2	0.5	42.7*	0.5
O=C(Nc1ccc(N2CCCC2)cc1)c1cccc(-c2cc3ccccc3oc2=O)c1	0.6	-7.0	17.5*	-6.7	9.8	-0.5
CSc1nc(N)nc(SCC(=O)c2ccccc2)c1C#N	0.8	-1.0	-1.4	-5.3	.	-1.4
C[C@H](CO)N1C[C@H](C)[C@@H](CN(C)S(=O)(=O)c2ccccc2)Oc2ccc(NC(=O)Nc3ccc4c(c3)OCO4)cc2C1=O	-1.1	4.2	-11.4	-7.8	-3.8	1.7
COC(=O)C=C1CCC2C3CCC4=CC(=O)CCC4(C)C3C(=O)CC12C (stereo not given)	-0.3	4.6	-16.1	5.1	-1.3	1.9
COc1ccc(NC(=O)Cn2nnc(C(=O)NCc3ccccc3)c2N)cc1Cl	0.7	0.0	14.4	-0.8	-6.4	0.4
CC(OC(=O)COc1cccc2c1OC(C)(C)C2)C(=O)Nc1ccc(S(N)(=O)=O)cc1 (stereo not given)	-0.2	3.7	-3.0	.	-6.9	-0.8
O=C(Nc1ccc(O)c(-c2nc3ccccc3s2)c1)c1cccs1	-0.1	0.8	-0.9	3.3	-4.3	-4.9
CCN(Cc1cnn(C)c1)C(=O)c1ccc2nc(Cc3cccc(Cl)c3)oc2c1	0.3	1.4	-15.1	0.9	-1.5	-0.3
Cc1cccc(C)c1NC(=S)NC(C)(C)CO	-1.0	-11.4	0.5	5.4	78.7*	0.8
CCOC(=O)C1CCN(C(=O)CCS(=O)(=O)c2ccc3c(c2)n(C)c(=O)c(=O)n3C)CC1	-1.7	13.7	-3.0	-3.1	52.0*	0.3
Cc1nc(NC(=O)c2ccc(-c3cc4ccccc4oc3=O)cc2)ccc1Br	-3.1	-17.4	3.6	1.4	-4.9	2.6
CC(C)CNC(=O)COC(=O)CCC(=O)c1ccc(Cl)cc1	40.9*	-0.7	-0.8	.	13.4	0.1
CC(=O)c1ccc(N2CCN(CC(O)COC(c3ccccc3)c3ccccc3)CC2)cc1 (stereo not given)	-2.0	54.7*	-3.7	0.9	1.0	0.2
O=C(/C=C/c1ccco1)Nc1ccc2c(c1)OCO2	.	-1.8	-6.3	9.5	60.0*	0.0
COC1=C/C(=C/c2c(N)n3c(nc2=O)sc2cc(S(C)(=O)=O)ccc23)C=CC1=O	-4.4	3.4	-7.9	15.2	-4.0	1.4
COC(=O)c1ccc(CSc2nnc3nc(C)cc(C)n23)cc1	-0.7	-5.8	-7.3	.	33.3*	0.2
Nc1c2c(nn1-c1ccccc1)CCC2	-1.6	3.0	-0.4	4.5	-0.2	-0.3
COc1ccccc1-c1cc(C(=O)NC(C)C)no1	-0.1	14.1	-15.5	4.1	.	0.1
CSc1cccc(NC(=S)NN(C)C)c1	-0.4	6.8	-0.6	.	63.6*	1.6
SMILES	CAL PDZ FP-1	Rtt109 Vps75	dFosB activator	DYRK1A inh	CAL PDZ FP-2	CDK5 inh
COc1ccccc1C(=O)NC(=O)COC(=O)Cc1n[nH]c(=O)c2ccccc12	-4.0	-4.2	2.2	-1.4	3.0	1.6
C=CCC1NS(=O)(=O)OCC1C(C)C (stereo not given)	-0.5	-0.3	3.6	-2.5	-0.5	1.0
CCOC(=O)c1ccc2ncc(C(=O)OCC)c(NCCN3CCOCC3)c2c1	-1.9	-5.5	-22.1	19.0	3.7	-2.0
CCc1nc2ccccc2c(C(=O)Oc2cccc3cccnc23)c1C	22.9	-56.4	-15.9	-0.9	-0.3	-2.5
Oc1ccccc1-c1nnc(SCCN2CCOCC2)n1Cc1ccccc1	-1.8	-7.5	-4.0	-2.0	55.7*	-2.2
COc1ccc(CCNC(=O)CCn2c(=O)c3cccn3c3ccc(F)cc32)c(OC)c1OC	-1.1	4.0	-13.9	-1.0	117.8*	-0.2
CN1/C(=C\C=C(/C#N)C(=O)Nc2ccc(Cl)cc2)C(C)(C)c2ccccc21	-1.2	-5.3	-3.9	-1.7	-3.8	0.9
Cc1cccc(NC(=O)c2cc(-c3cc(Cl)ccc3O)n[nH]2)c1	0.5	1.4	5.9	-1.3	-6.4	-1.4
O=C(Nc1ccccc1)c1ccc2c(c1)CCN2S(=O)(=O)c1ccccc1	-1.4	14.9	1.9	5.5	.	0.7
CCc1nnc(NC(=O)CCS(=O)(=O)Cc2ccccc2)s1	-2.5	-8.5	-4.9	-3.2	-0.1	1.4
CCOC(=O)c1c(N)c(C#N)c2n1CCCCC2	.	-2.2	5.7	-7.1	37.4*	0.8
Clc1ccc(-c2ccnc(Oc3ccc4ccccc4c3)n2)cc1	-0.5	-0.7	-2.1	4.8	-0.2	-0.3
COc1ccc(S(=O)(=O)N2CC(C(=O)O)Oc3ccc(CC(=O)O)cc32)cc1 (stereo not given)	0.6	2.4	-1.6	4.9	37.9*	.
Cc1cc2oc(C(=O)Nc3ccc(S(=O)(=O)Nc4ncccn4)cc3)cc(=O)c2cc1Cl	-0.9	2.2	-4.9	3.0	90.0*	1.6
Cc1ccc(CC(=O)NCc2ccc(F)cc2)cc1	-1.6	-1.6	1.9	-1.1	-0.9	-0.5
Cc1cc(C)c2c(=O)[nH]c(SCC(=O)Nc3ccccc3)nc2n1	-0.3	0.1	-7.7	0.6	.	-0.2
O=C(COC(=O)c1cnccn1)Nc1ncc(C(F)(F)F)cc1Cl	-1.2	0.2	-1.4	-1.2	54.5*	-0.4
c1ccc(CN(CCN2CCOCC2)Cc2ccccc2)cc1	0.8	-0.5	1.3	-6.6	-4.2	0.5
Cc1nn(-c2cc(C(F)(F)F)ccc2Cl)c2nc(C(F)(F)F)[nH]c(=O)c12	-2.4	-0.3	4.3	-7.1	0.7	-2.3
CCCCNC(=S)N1CCN(C(c2ccccc2)c2ccccc2)CC1	-0.3	0.7	0.2	6.0	44.7*	-3.0
